Assay outcomes as filed in PubChem BioAssay.
RAD54 branch = blocks human RAD54 Holliday junction branch migration; Q92698; FAM/BHQ fluorescence; inhibition, % at 10.4 µM; 360,000 compounds, 0.14% hits;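 active = mean normalized replicate activity at least 40 and at least half of replicates scoring 40 or more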;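 note: inhibitors cause a drop in the FAM fluorescence signal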
PglD inh = PglD (C. jejuni) enzyme inhibition; 360,000 compounds, 0.098% hits; inhibition, % at 12.5 µM; purified PglD enzyme, DTNB colorimetric CoA detection; in the data active = inhibition above about 16%, passing the limit was not always enough
Ecoli rRNA inh = inhibits bacterial ribosomal RNA function over humanized ribosomes; E. coli WT GFP vs humanized-ribosome RFP mutants, fluorescence, 24 h; hits give low values; DMSO median 0, no signal -100; GFP signal change (wild-type ribosome), % (concentration not given with the values); 350,000 compounds, 1.6% hits; AID 720706;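 active = significant combined selectivity score with lowered wild-type GFP, culture density cut under 30%, mutant RFP and density less affected; inactive = any of these conditions unmet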
RAD52 anneal inh = blocks human RAD52 DNA annealing. recombinant RAD52 DNA annealing, FRET fluorescence. inhibition, % at 18.7 µM. 360,000 compounds, 0.46% hits;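 active = every replicate showing at least 50% inhibition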
E-sel inducer = induces E-selectin expression in human endothelial cells. HUVEC E-selectin immunofluorescence imaging; normalized: neutral wells 0, TNF-alpha wells 100. activation, % at 7.58 µM. 260,000 compounds, 0.37% hits. AID 686992;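 active = mean E-selectin-positive cell signal at least 10% of the positive control, reached in at least 60% of replicates, without over 20% cell loss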
Target sequence (P16581 whole entry, looked up): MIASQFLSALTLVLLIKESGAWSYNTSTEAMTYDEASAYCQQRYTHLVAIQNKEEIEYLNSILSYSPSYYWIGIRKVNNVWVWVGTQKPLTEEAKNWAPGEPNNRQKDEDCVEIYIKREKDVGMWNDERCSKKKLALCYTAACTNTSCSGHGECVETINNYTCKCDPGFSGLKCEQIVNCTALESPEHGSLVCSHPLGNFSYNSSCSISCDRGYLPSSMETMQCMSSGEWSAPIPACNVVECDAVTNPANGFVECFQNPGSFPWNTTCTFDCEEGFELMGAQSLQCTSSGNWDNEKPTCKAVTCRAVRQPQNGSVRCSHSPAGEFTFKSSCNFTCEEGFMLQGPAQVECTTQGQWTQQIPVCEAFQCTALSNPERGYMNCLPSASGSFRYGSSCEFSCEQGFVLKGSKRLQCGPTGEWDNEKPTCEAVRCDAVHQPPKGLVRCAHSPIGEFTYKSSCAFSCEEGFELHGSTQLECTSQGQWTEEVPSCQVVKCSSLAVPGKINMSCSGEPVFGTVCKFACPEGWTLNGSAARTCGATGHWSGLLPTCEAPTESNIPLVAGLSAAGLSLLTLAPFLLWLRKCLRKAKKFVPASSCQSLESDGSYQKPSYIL
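System: HUVEC / Compound: single concentration / Signal: immunofluorescence imaging / Read-out: percent E-selectin-positive cells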
XiGFP reactiv = reactivates the inactive X chromosome in mouse fibroblasts | XiGFP mouse fibroblasts, % GFP-positive cells imaging, 3 d; cells co-treated with 5-aza-dC sensitizer; scaled so ellipticine positive control = 100% | activation, % at 7.58 µM | 360,000 compounds, 0.055% hits;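 active = mean normalized replicate activation at least 10% and every replicate at or above 10%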
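assay system = SV40-immortalized XiGFP fibroblast cells, line 68-5-11 | buffer or medium = DMEM plus 5-aza-dC sensitizer | doses = single-point pinned compound dosing | times = 3-day compound exposure, then 15 min fixation at room temperature | benchmarks = positive control ellipticine, 6 µM final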
Each line names hits and unclear results; the compound was inactive in the other large screens. Sampled rows, rich in hits. Any-hit rate of the full collection: about 2%.

C[C@H](CO)N1C[C@H](C)[C@@H](CN(C)CC2CCCCC2)Oc2ccc(NC(=O)Cc3cn(C)c4ccccc34)cc2CC1=O	none
C[C@@H]1CN([C@@H](C)CO)C(=O)Cc2cc(NS(=O)(=O)c3cccs3)ccc2O[C@H]1CN(C)Cc1ccc(Cl)c(Cl)c1	RAD52 anneal inh 51
C[C@H]1CN([C@@H](C)CO)C(=O)Cc2cc(N(C)C)ccc2O[C@@H]1CN(C)Cc1ccc2c(c1)OCO2	none
O=C(O)COc1ccc(/C=C/c2nc(-c3ccccc3O)n[nH]2)cc1	Ecoli rRNA inh -17
O=C(CCN1C(=O)/C(=C/c2cccs2)SC1=S)Nc1ccc(O)cc1	none
COc1cc(/C=C2\SC(=O)N(c3cccc(Cl)c3)C2=O)cc([N+](=O)[O-])c1O	Ecoli rRNA inh -33.3 (no result: RAD54 branch, PglD inh, E-sel inducer)
CC1(CCc2ccccc2)NC(=O)N(CC(=O)Nc2ccc(OC(F)F)cc2)C1=O (stereo unspecified)	Ecoli rRNA inh -28.8 (no result: E-sel inducer)
CN1C(=O)c2cc(NC(=O)c3cccs3)ccc2OC[C@@H]2O[C@@H](CC(=O)NCC(F)(F)F)CC[C@H]21	none
C[C@@H]1CCCCO[C@@H](CN(C)C)[C@@H](C)CN([C@H](C)CO)C(=O)c2cc(NC(=O)Nc3ccc(C(F)(F)F)cc3)ccc2O1	RAD52 anneal inh 54
CO[C@@H]1CN(C)C(=O)c2cc(NC(=O)NC3CCCC3)ccc2OC[C@@H](C)N(CC2CC2)C[C@@H]1C	none (no result: RAD54 branch, PglD inh)
COc1ccc(S(=O)(=O)N(C)C[C@@H]2Oc3c(NS(=O)(=O)c4ccc(F)cc4)cccc3C(=O)N([C@H](C)CO)C[C@@H]2C)cc1	E-sel inducer 62 (no result: RAD52 anneal inh)
N/C(=N\OC(=O)COc1cc(Cl)c(Cl)cc1Cl)c1ccncc1	E-sel inducer 74 (no result: RAD54 branch, PglD inh)
C/C=C/c1ccc([C@@H]2[C@H]3CN(C(=O)CN(C)C)CCCCN3[C@H]2CO)cc1	none (no result: RAD54 branch, PglD inh, RAD52 anneal inh, E-sel inducer)
O=C(Nc1ccc(S(=O)(=O)N2CCCCC2c2cccnc2)cc1)c1ccccc1F (stereo unspecified)	none
Cc1ccc(C(=O)Nc2sc3c(c2C(=O)O)CCCC3)o1	Ecoli rRNA inh -25.4 (no result: PglD inh)
COc1ccc(CN(C)C[C@H]2Oc3c(NC(=O)NC(C)C)cccc3C(=O)N([C@@H](C)CO)C[C@H]2C)cc1	PglD inh 16
O=C(CN1CCN(c2ccc(O)cc2)CC1)Nc1ccccc1C(=O)NCCc1ccccc1	Ecoli rRNA inh -24.9, E-sel inducer 66.5
O=C(CCc1ccccc1)Nc1sc2c(c1C(=O)O)CCCC2	Ecoli rRNA inh -31.8
CCC(c1ccccc1)C(CC)c1cc(O)c(O)c(O)c1 (stereo unspecified)	Ecoli rRNA inh -26
CN(C)c1ccc(P(=O)(OCc2ccccc2)C(O)c2ccc(Cl)cc2)cc1 (stereo unspecified)	none
C[C@@H]1CN([C@H](C)CO)C(=O)c2cccc(NC(=O)C3CC3)c2O[C@@H]1CN(C)S(=O)(=O)c1ccc(Cl)cc1	none
CCOC(=O)c1ccc(NC(=O)NC2CC3CCC(C2)N3C(=S)NC)cc1 (stereo unspecified)	none
C[C@H]1CCCCO[C@H](CN(C)C(=O)CCCN(C)C)[C@@H](C)CN([C@@H](C)CO)C(=O)c2cc(NS(=O)(=O)c3cccs3)ccc2O1	none (no result: RAD54 branch, PglD inh)
O=C(/C=C/c1ccc(OCc2cccc(Cl)c2)cc1)N1CCOCC1	none (no result: RAD54 branch, PglD inh, E-sel inducer)
C[C@@H]1CCCCO[C@H](CN(C)S(=O)(=O)c2ccc(Cl)cc2)[C@@H](C)CN([C@H](C)CO)C(=O)c2cc(NC(=O)CCCCCC(=O)Nc3ccccc3N)ccc2O1	none (no result: RAD54 branch, PglD inh, E-sel inducer)
O=C(CCN1C(=O)/C(=C/c2cccs2)SC1=S)Nc1ccccc1O	E-sel inducer 30
O=C(CN1C(=O)NC(Cc2ccccc2)C1=O)Nc1ccc(F)cc1 (stereo unspecified)	none (no result: Ecoli rRNA inh, RAD52 anneal inh, E-sel inducer, XiGFP reactiv)
C[C@H]1CN([C@@H](C)CO)C(=O)CCCn2nncc2CO[C@@H]1CN(C)S(=O)(=O)c1ccc2c(c1)OCCCO2	none
O=C1OC(Oc2ccccc2)(c2ccccc2)c2ccccc21 (stereo unspecified)	none (no result: Ecoli rRNA inh, RAD52 anneal inh, E-sel inducer, XiGFP reactiv)
S=C(c1ccc(-c2cccc(Cl)c2)o1)N1CCCCC1	Ecoli rRNA inh -29 (no result: RAD54 branch, PglD inh)
CCOC(=O)c1sc(NC(=O)CN2C(=O)C3CC=CCC3C2=O)nc1C (stereo unspecified)	E-sel inducer 151
CCOC(=O)/C(C)=N/Nc1nc(-c2ccc(NC(C)=O)cc2)cs1	Ecoli rRNA inh -26.9
Cc1noc(C)c1S(=O)(=O)N(C)C[C@@H]1OCc2ccccc2-c2c(n(C)c3ccccc23)C(=O)N([C@H](C)CO)C[C@@H]1C	none
CCc1ccc2c(c1)C(c1ccc(N3CCOCC3)cc1)=NNC(c1ccncc1)=N2	Ecoli rRNA inh -18 (no result: RAD54 branch, PglD inh, E-sel inducer)
